# Measured values: publication PMC4475435 (Clinical therapeutics, 2015)
# Read-outs that look alike come from different tables or passages of the source. Marks after values point to notes of the source that are not given here.
# How the values were obtained:
# [1] = Population-based PK model; assay type: in vivo, human
# Method in brief: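 Matched case-control: overweight/obese children (≥85th percentile, CDC charts) vs normal-weight controls matched on age (±1 y), SCr (±0.4 mg/dL), nephrotoxic co-medication and ICU stay; 389 serum levels, mostly drawn after third dose, with full dosing history. One-compartment first-order model, FOCE with interaction; age and SCr on CL; weight on Vd, weight^0.75 on CL; MAP Bayesian POSTHOC individual estimates; 1000-replicate bootstrap 95% CIs.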
# [2] = weight used: Weight, cited from earlier work
# [3] = cited from earlier work
# [4] = bootstrap analysis of 1000 replicates
# [5] = obese and overweight children compared with those with normal weight
# [6] = overweight/obese cases versus normal-weight controls, 87 matched pairs
# [7] = 18 overweight children, age 5, 0.5–18 y
# [8] = 4 normal-weight adults (Weight <115% IW), 25–30 y, weight used: Weight, SD
# [9] = 6 morbidly obese adults (Weight >190% IW), 27–37 y, weight used: Weight, SD
# [10] = 6 morbidly obese adults, 27–37 y, weight used: IW, SD
# [11] = 24 morbidly obese adults (Weight >190% IW), 41 (7) y, weight used: Weight, SD
# [12] = 24 morbidly obese adults, weight used: IW, SD
# [13] = 24 normal-weight adults, weight used: IW, SD
smiles,measurement,setting,value
CN[C@H](CC(C)C)C(=O)N[C@H]1C(=O)N[C@@H](CC(N)=O)C(=O)N[C@H]2C(=O)N[C@H]3C(=O)N[C@H](C(=O)N[C@H](C(=O)O)c4cc(O)cc(O)c4-c4cc3ccc4O)[C@H](O)c3ccc(c(Cl)c3)Oc3cc2cc(c3O[C@@H]2O[C@H](CO)[C@@H](O)[C@H](O)[C@H]2O[C@H]2C[C@](C)(N)[C@H](O)[C@H](C)O2)Oc2ccc(cc2Cl)[C@H]1O [vancomycin],"θ1, Median Bootstrap Estimate (95% CI)",[1]; [4],0.572 (0.514–0.632)
same,"θ2, Median Bootstrap Estimate (95% CI)",[1]; [4],0.285 (0.268–0.304)
same,"θ3, Median Bootstrap Estimate (95% CI)",[1]; [4],0.291 (0.165–0.395)
same,"θ4, Median Bootstrap Estimate (95% CI)",[1]; [4],0.742 (0.194–1.263)
same,"θ1, population estimate: Vd (L) = θ1 × Weight (kg)","[1]; final population PK model, 174 participants, 389 concentrations",0.574
same,decrease of weight-adjusted CL,[1]; [5],10.8%
same,decrease of weight-adjusted Vd,[1]; [5],2.2%
same,"mean CL, based on weight, for cases lower than controls by",[1]; [6],0.233 mL/min/kg
same,"mean Vd, based on weight, for cases lower than controls by",[1]; [6],0.012 L/kg
same,"Clearance, Mean (SD) or Median (Range)",[2]; 13 underweight children,0.18 (0.09) L/kg/h
same,"Vd, Mean (SD) or Median (Range)",[2]; 13 underweight children,0.97 (0.54) L/kg
same,"Clearance, Mean (SD) or Median (Range)",[2]; [7],0.16 (0.05) L/kg/h
same,"Vd, Mean (SD) or Median (Range)",[2]; [7],0.81 (0.37) L/kg
same,"Clearance, Mean (SD) or Median (Range)",[2]; 31 normal-weight children,0.2 (0.08) L/kg/h
same,"Vd, Mean (SD) or Median (Range)",[2]; 31 normal-weight children,1 (0.35) L/kg
same,"Clearance, Mean (SD) or Median (Range)",[3]; [8],0.065 (0.004) L/kg/h
same,"Vd, Mean (SD) or Median (Range)",[3]; [8],0.39 (0.06) L/kg
same,"Clearance, Mean (SD) or Median (Range)",[3]; [9],0.066 (0.01) L/kg/h
same,"Vd, Mean (SD) or Median (Range)",[3]; [9],0.26 (0.03) L/kg
same,"Clearance, Mean (SD) or Median (Range)",[3]; [10],0.174 (0.04) L/kg/h
same,"Vd, Mean (SD) or Median (Range)",[3]; [10],0.68 (0.07) L/kg
same,"Clearance, Mean (SD) or Median (Range)",[3]; [11],0.072 (0.012) L/kg/h
same,"Vd, Mean (SD) or Median (Range)",[3]; [11],0.32 (0.05) L/kg
same,"Clearance, Mean (SD) or Median (Range)",[3]; [12],0.186 (0.042) L/kg/h
same,"Vd, Mean (SD) or Median (Range)",[3]; [12],0.83 (0.08) L/kg
same,"Clearance, Mean (SD) or Median (Range)",[3]; [13],0.06 (0.024) L/kg/h
same,"Vd, Mean (SD) or Median (Range)",[3]; [13],0.64 (0.26) L/kg
same,"Vd, Mean (SD) or Median (Range)","[3]; 37 underweight adults (Weight <80% IW), weight used: IW, 95% CI 0.55–0.68",0.62 (0.55–0.68 ^‡) L/kg
same,"Clearance, Mean (SD) or Median (Range)","[3]; 107 obese adults (Weight >120% LBM), weight used: Weight, range of means",0.0366–0.051 ^† L/kg/h
same,"Vd, Mean (SD) or Median (Range)","[3]; 108 obese adults (Weight >130% IW), weight used: IW, 95% CI 0.82–0.97",0.89 (0.82–0.97 ^‡) L/kg
same,"Vd, Mean (SD) or Median (Range)","[3]; 108 obese adults (Weight >130% IW), weight used: Weight, 95% CI 0.52–0.59",0.56 (0.52–0.59 ^‡) L/kg
